Screening results: PubChem BioAssay, several laboratories
MEKK2mut PB1 HTS: signal of MEK5 binding to mutant human MEKK2 PB1 domain. bead flow cytometry, Alexa488-MEK5 binding to MEKK2 mutant. percent response, % at 10 µM. actives 0.35% (n = 290,000). AID 1530; in the data active = percent response above about 24%, passing the limit was not always enough
T cell HTS: T cell immune modulation candidate; actives 0.068% (n = 330,000); response (vesicle binding), % at 7 µM; AID 2052; 2C CD8+ T cell-vesicle binding, flow cytometry; stronger effect = lower value;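 active = response, share of CD8 T cells binding vesicles, and their 90th percentile fluorescence all below set limits, cut at about 80% in these data, passing the limit was not always enough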;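 also: values below 100% mean blocked vesicle binding to the CD8+ T cells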
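material = purified 2C TCR transgenic mouse naive CD8+ T cells | controls = Unloaded micro-vesicles (low), QL9 vesicles with 0.7% DMSO (high) | detection = cytometric PE anti-B7-1 and Alexa647 anti-CD8 signals after 1% paraformaldehyde fixation | incubation = binding step 1.5 h, 37 °C, antibody labelling 20 min, ice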
Rce1 inhib: yeast Ras-converting enzyme inhibition; yeast membranes, quenched prenylated peptide cleavage fluorescence; calls only; actives 0.27% (n = 290,000); AID 2563;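 active = fall in fluorescence gain of 50% or more versus controls, with final raw signal at or below 3038400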;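 also: plate controls were neutral control wells for no effect and wells lacking membranes for full effect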
UCH37 inh: human UCH37 deubiquitinating enzyme inhibition | Q9Y5K5 | purified proteasome/UCH37, Ub-AMC cleavage fluorescence | inhibition, % (test concentration not listed) | actives 0.33% (n = 330,000);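 active = mean inhibition over replicate wells above about 20%, limit read from the data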;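 also: 0% = compound-free wells with enzyme and 100% = wells lacking proteasome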
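Test system – human UCH37 enzyme supplied as purified proteasome complex · Incubation – 30 min preincubation with enzyme, 25 min cleavage at room temperature · Detection – AMC fluorescence from Ub-AMC cleavage, excitation 355 nm, emission 460 nm · Benchmarks – no-proteasome wells (full inhibition) and compound-free wells (no inhibition)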
MEKK2 WT-MEK5: raises or lowers MEK5 binding to wildtype human MEKK2 PB1 domain; Q9Y2U5; binding response (% of control), % at 10 µM; bead flow cytometry, Alexa488-MEK5 binding to MEKK2 WT; actives lie on both sides; actives 1.1% (n = 290,000); in the data active = binding response below about 67% or above about 130%
MEKK3 PB1 HTS: MEKK3-MEK5 PB1 interaction, increase or decrease | actives 1.4% (n = 290,000) | AID 1529 | binding response (% of control), % at 10 µM | Q99759 | bead-based flow cytometry, Alexa488-MEK5 binding to MEKK3; actives lie on both sides; 0 = blocked by unlabeled MEK5, 100 = vehicle;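 active = binding response more than 3 SD above or below the average of its plate-row segment, actives on both sides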;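 also: Alexa488 bead fluorescence after subtracting the streptavidin-only scavenger bead signal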
Target sequence (Q99759 whole entry, looked up): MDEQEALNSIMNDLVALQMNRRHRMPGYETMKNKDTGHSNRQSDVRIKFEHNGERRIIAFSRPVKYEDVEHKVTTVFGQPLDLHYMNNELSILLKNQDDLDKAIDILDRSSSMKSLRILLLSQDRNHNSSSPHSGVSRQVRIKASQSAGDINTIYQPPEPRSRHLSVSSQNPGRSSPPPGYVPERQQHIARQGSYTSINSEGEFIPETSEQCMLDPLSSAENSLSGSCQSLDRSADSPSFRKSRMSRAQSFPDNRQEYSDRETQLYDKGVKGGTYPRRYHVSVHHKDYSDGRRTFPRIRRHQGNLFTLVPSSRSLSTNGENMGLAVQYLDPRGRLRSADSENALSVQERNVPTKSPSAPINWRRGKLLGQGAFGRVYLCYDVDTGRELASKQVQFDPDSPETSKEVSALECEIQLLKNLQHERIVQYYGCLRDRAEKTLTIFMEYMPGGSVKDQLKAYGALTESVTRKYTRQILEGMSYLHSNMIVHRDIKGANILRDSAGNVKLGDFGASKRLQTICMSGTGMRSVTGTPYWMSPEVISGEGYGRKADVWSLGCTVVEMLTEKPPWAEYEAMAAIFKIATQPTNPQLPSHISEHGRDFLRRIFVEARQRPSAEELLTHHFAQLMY
UCH37 confirm: reconfirmed inhibitor of human deubiquitinase UCH37. Proteasome-bound UCH37, Ub-AMC cleavage fluorescence. inhibition, % at 20 µM. actives 27% (n = 480). AID 624100. shares compounds with UCH37 inh;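 active = average inhibition over replicates above about 50%, so the earlier screening hit is confirmed, limit read from the data; inactive = the rest, counted as false positives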;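 also: based on cleavage rate fitted by regression over a 30 min kinetic read; 0% = proteasome plus Ub-AMC and 100% = Ub-AMC without proteasome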
Starred values were filed as active, the others as inactive; i = inactive; . = no result given. Only some compounds are listed: those with a hit (about 2.5% of all), similar ones and a draw of the others.

SMILES	MEKK2mut PB1 HTS	T cell HTS	Rce1 inhib	UCH37 inh	MEKK2 WT-MEK5	MEKK3 PB1 HTS	UCH37 confirm
CC(=O)N1C(=O)/C(=C2\SC(=S)N(c3c(C)n(C)n(-c4ccccc4)c3=O)C2=O)c2ccccc21	2	361	i	25*	89	97	45
Cc1cc(C)cc(OC(=O)c2cccnc2)c1	7	402	i	-1	107	103	.
CCOc1ccccc1NC(=O)CSc1c(C)n[nH]c1C	3	310	i	36*	109	105	8
N#CC(=NNc1ccccc1F)C(=N)N1CCCCC1	.	.	.	12	.	.	.
CN(C)C(/C=C/Nc1ccc(Br)cc1)=C(C#N)C#N	8	286	.	1	103	103	.
Cn1cnc([N+](=O)[O-])c1Nc1ccc(O)cc1	9	182	i	52*	99	98	0
CCOC(=O)NN=Cc1ccccc1F	.	.	.	0	.	.	.
Cc1cc(C)c(Nc2cc(S(=O)(=O)O)c(N)c3c2C(=O)c2ccccc2C3=O)c(C)c1	-18	341	.	34*	77	94	93*
Cc1cc(NC(=O)Nc2ccccc2F)ccc1Br	13	313	i	38*	110	110	17
CCN(CC)CCC(c1cc(OC)c(OC)c(OC)c1)c1c(OC)cc(OC)c2c(C)cc(=O)oc12 (stereo not given)	2	.	i	-1	104	96	.
CCOC(=O)/C(C#N)=C\C=C1C=CN(C)C=C1	13	91	i	.	108	106	33
O=C(CN1CCCCC1)NN=Cc1ccccc1Br	.	.	.	3	.	.	.
CC(=O)N(N=C1Sc2ccccc2C1=O)c1ccccc1	.	.	.	31*	.	.	19
COCCn1cnc2c(c1=O)c1nc3ccccc3nc1n2N=Cc1ccc(OC)c(OC)c1	.	.	.	10	.	.	.
CC(Cc1ccccc1)=NNC(=O)CNC(=O)c1ccc(Br)cc1	.	.	.	4	.	.	.
O=[N+]([O-])c1ccc(N=Nc2ccc(O)cc2O)cc1	8	223	i	25*	104	99	46
O=c1[nH]n2c(=O)c3c([nH]c2c1N=Nc1cccc(Cl)c1)CCC3	-1	259	i	18	95	91	.
CCOC(=O)/C=C(\C)Sc1cc(O)c2ccccc2c1O	1	.	.	81*	91	97	82*
O=[N+]([O-])c1ccc(O)c(C=NNc2ccccc2Cl)c1	.	.	.	5	.	.	.
COc1ccc([C@H]2CC(=O)C=C(c3ccc(-c4ccccc4)c(F)c3)C2)cc1OC	.	i	.	41*	.	.	7
O=C1C=C(Nc2ccc(F)cc2)c2ccccc2C1=O	.	238	.	57*	.	.	18
CC(=O)Nc1ccc(C=NNC(=O)CNS(=O)(=O)c2ccccc2)cc1	.	.	.	2	.	.	.
CN(C)/C=C/C1=C([N+](=O)[O-])C(c2cccc([N+](=O)[O-])c2)NC(=O)N1 (stereo not given)	-16	212	i	27*	86	88	21
CCOc1ccc(C=NNc2ccc(S(=O)(=O)Nc3ccccc3C(=O)O)cc2[N+](=O)[O-])cc1OC	.	247	.	44*	.	.	75*
COc1ccc(N2C(=O)[C@@H]3[C@H](C2=O)[C@H]2c4ccccc4C=CN2[C@@H]3C(C)=O)cc1	-1	418	i	37*	96	92	-2
O=C(NC(=S)N1CCCCCC1)c1ccccc1Cl	-3	652	i	0	96	103	.
CCOc1cccc(C=NNC(=S)Nc2ccccc2[N+](=O)[O-])c1O	.	.	.	49*	.	.	14
